In article PMC6980386 (Traffic (Copenhagen, Denmark), 2019):

Legend:
huCD4_1–32-YFP L12A = huCD4_1–32-YFP L12A (Homo sapiens, UniProt P01730, L12A); test: CADA inhibition of huCD4_1–32-YFP secretion; format: cell-based
How it was run: (§1)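 HEK293T cells were grown in DMEM with 10% FBS and 10 mM HEPES, seeded and left to adhere overnight, then transiently transfected with plasmid by Lipofectamine. Test compound was added 6 h after transfection as a 1:5 serial dilution (50 to 0.016 μM) for 48 h. Secreted YFP in the supernatant was captured on GFP-Trap magnetic beads for 1 h, washed with PBS and measured by flow cytometry. IC50 is the concentration that halves the signal relative to the untreated control, taken from a four-parameter fit of at least three replicate experiments. FC is the mutant mean IC50 divided by the WT mean IC50.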

huCD4_1–32-YFP K27A = test: CADA inhibition of huCD4_1–32-YFP secretion; format: cell-based, human
How it was run: as §1

[1] = target: truncated huCD4 D1D2 L12A (Homo sapiens, UniProt P01730, L12A); test: Cell-free in vitro translation and translocation; format: biochemical; settings: 15 μM CADA
How it was run: (§2)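 Truncated huCD4 D1D2 (lacking glycosylation sites and membrane anchor) was made by PCR and transcribed with T7. Proteinase K protection ran 30 min on ice and was quenched with PMSF. Products were separated by SDS-PAGE and imaged by phosphor imaging. The SP-cleaved band was normalised to the matching control. Data are from 2–5 independent experiments, compared with WT by Welch t test.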

huCD4_1–32-YFP L11A = huCD4_1–32-YFP L11A (Homo sapiens, UniProt P01730, L11A); test: CADA inhibition of huCD4_1–32-YFP secretion; format: cell-based
How it was run: as §1

huCD4_1–32-YFP R3A = huCD4_1–32-YFP R3A (Homo sapiens, UniProt P01730, R3A); test: CADA inhibition of huCD4_1–32-YFP secretion; format: cell-based
How it was run: as §1

FL huCD4 K33A = FL huCD4 K33A (Homo sapiens, UniProt P01730, K33A); test: CADA down-modulation of cellular huCD4; format: cell-based; settings: HEK293T, 48h
How it was run: (§3)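 HEK293T cells, seeded overnight in DMEM with 10% serum, 1 mM sodium pyruvate and 0.075% NaHCO₃, were lipofected with full-length human CD4 (WT or mutant). Test compound in DMSO was added 6 h post-transfection as 1:5 serial dilutions (50–0.016 μM) for 48 h. Surface CD4 was stained with FITC/APC anti-CD4 (SK3) and read by flow cytometry. IC50 is 50% of the untreated signal, from four-parameter fits of ≥3 replicate experiments. FC is mutant/WT mean IC50.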

FL huCD4 L30A = FL huCD4 L30A (Homo sapiens, UniProt P01730, L30A); test: CADA down-modulation of cellular huCD4; format: cell-based
How it was run: as §3

FL huCD4 A22V = FL huCD4 A22V (Homo sapiens, UniProt P01730, A22V); test: CADA down-modulation of cellular huCD4; format: cell-based
How it was run: as §3

FL huCD4 N2A = FL huCD4 N2A (Homo sapiens, UniProt P01730, N2A); test: CADA down-modulation of cellular huCD4; format: cell-based
How it was run: as §3

FL huCD4 K27A = FL huCD4 K27A (Homo sapiens, UniProt P01730, K27A); test: CADA down-modulation of cellular huCD4; format: cell-based
How it was run: as §3

[2] = target: truncated huCD4 D1D2 L16A (Homo sapiens, UniProt P01730, L16A); test: Cell-free in vitro translation and translocation; format: biochemical; settings: 15 μM CADA
How it was run: as §2

FL huCD4 R3A = FL huCD4 R3A (Homo sapiens, UniProt P01730, R3A); test: CADA down-modulation of cellular huCD4; format: cell-based
How it was run: as §3

truncated huCD4 D1D2 WT = truncated huCD4 D1D2 WT (Homo sapiens, UniProt P01730); test: Cell-free in vitro translation and translocation; format: biochemical
How it was run: as §2

FL huCD4 G25A = FL huCD4 G25A (Homo sapiens, UniProt P01730, G25A); test: CADA down-modulation of cellular huCD4; format: cell-based
How it was run: as §3

FL huCD4 T23A = FL huCD4 T23A (Homo sapiens, UniProt P01730, T23A); test: CADA down-modulation of cellular huCD4; format: cell-based
How it was run: as §3

[3] = target: truncated huCD4 D1D2 K26A (Homo sapiens, UniProt P01730, K26A); test: Cell-free in vitro translation and translocation; format: biochemical
How it was run: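 Proteinase K protection 30 min on ice, quenched with PMSF. Pellets washed in low-salt buffer (HEPES pH 7.6), then SDS-PAGE and phosphor imaging. Translocation normalised to untreated WT. Two to five independent experiments; Welch's t test.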

FL huCD4 V28A = FL huCD4 V28A (Homo sapiens, UniProt P01730, V28A); test: CADA down-modulation of cellular huCD4; format: cell-based
How it was run: as §3

huCD4_1–32-YFP G4A = huCD4_1–32-YFP G4A (Homo sapiens, UniProt P01730, G4A); test: CADA inhibition of huCD4_1–32-YFP secretion; format: cell-based
How it was run: as §1

FL huCD4 R8A = FL huCD4 R8A (Homo sapiens, UniProt P01730, R8A); test: CADA down-modulation of cellular huCD4; format: cell-based; settings: read-out: Cellular huCD4 IC50 (μM) Mean, HEK293T, CADA 48h
How it was run: as §3

FL huCD4 G4A = FL huCD4 G4A (Homo sapiens, UniProt P01730, G4A); test: CADA down-modulation of cellular huCD4; format: cell-based
How it was run: as §3

[4] = target: truncated huCD4 D1D2 L18A (Homo sapiens, UniProt P01730, L18A); test: Cell-free in vitro translation and translocation; format: biochemical; settings: 15 μM CADA
How it was run: as §2

[5] = target: truncated huCD4 D1D2 Q15A (Homo sapiens, UniProt P01730, Q15A); test: Cell-free in vitro translation and translocation; format: biochemical
How it was run: as §2

FL huCD4 F7A = FL huCD4 F7A (Homo sapiens, UniProt P01730, F7A); test: CADA down-modulation of cellular huCD4; format: cell-based
How it was run: as §3

FL huCD4 P20G = FL huCD4 P20G (Homo sapiens, UniProt P01730, P20G); test: CADA down-modulation of cellular huCD4; format: cell-based; settings: HEK293T, 48h
How it was run: as §3

[6] = + less, − more sensitive to CADA
[7] = read-out: Secreted YFP IC50 (μM) Mean, HEK293T, CADA 48h
[8] = read-out: Cellular huCD4 IC50 (μM) Mean, HEK293T, CADA 48h

In the case of `C=C1CN(S(=O)(=O)c2ccc(C)cc2)CCCN(Cc2ccccc2)CCCN(S(=O)(=O)c2ccc(C)cc2)C1` [CADA, Cyclotriazadisulfonamide], the “enhanced CADA sensitivity relative to WT” value (huCD4_1–32-YFP L12A) is reported as 5 fold, the “Secreted YFP FC (fold change of mean IC50 relative to WT)” value (huCD4_1–32-YFP L12A; [6]) is reported as −5.3 and the IC50 (huCD4_1–32-YFP L12A; [7]) is reported as 0.24 µM. For the same compound, the “Secreted YFP FC (fold change of mean IC50 relative to WT)” value (huCD4_1–32-YFP K27A; [6]) was “>+39”, the IC50 (huCD4_1–32-YFP K27A; [7]) was over 50 µM and the “sensitivity of translocation towards CADA compared to WT” value (shortened to “sensitivity … compared to WT”) [1] was “higher sensitivity towards CADA”. For the same compound, the “Secreted YFP FC (fold change of mean IC50 relative to WT)” value (huCD4_1–32-YFP L11A; [6]) was −3.3, the IC50 (huCD4_1–32-YFP L11A; [7]) was 0.38 µM and the “Secreted YFP FC (fold change of mean IC50 relative to WT)” value (huCD4_1–32-YFP R3A; [6]) was “+1.6”. For the same compound, the IC50 (huCD4_1–32-YFP R3A; [7]) was 1.99 µM, the IC50 (FL huCD4 K33A) was over 50 µM and the “Cellular huCD4 FC (fold change of mean IC50 relative to WT)” value (FL huCD4 L30A; [6]) was “+1.6”. The IC50 (FL huCD4 L30A; [8]) was 0.84 µM, the “Cellular huCD4 FC (fold change of mean IC50 relative to WT)” value (FL huCD4 A22V; [6]) was “+1.5” and the IC50 (FL huCD4 A22V; [8]) was 0.79 µM. The “Cellular huCD4 FC (fold change of mean IC50 relative to WT)” value (FL huCD4 N2A; [6]) was “+1.4”, the IC50 (FL huCD4 N2A; [8]) was 0.73 µM and the “Cellular huCD4 FC (fold change of mean IC50 relative to WT)” value (FL huCD4 K27A; [6]) was “+2.4”. The IC50 (FL huCD4 K27A; [8]) was 1.3 µM, the “sensitivity … compared to WT” value [2] was “higher sensitivity towards CADA” and the “Cellular huCD4 FC (fold change of mean IC50 relative to WT)” value (FL huCD4 R3A; [6]) was −1.1. The IC50 (FL huCD4 R3A; [8]) was 0.47 µM, the “inhibition of translocation by CADA” value (truncated huCD4 D1D2 WT; 15 μM CADA vs DMSO, rabbit reticulocyte lysate, ovine microsomes) was 75% and the “effect of CADA on co-translational translocation” value (truncated huCD4 D1D2 WT; increasing doses of CADA) was “dose-dependently prevented by CADA”. The “Cellular huCD4 FC (fold change of mean IC50 relative to WT)” value (FL huCD4 G25A; [6]) was “+1.1”, the IC50 (FL huCD4 G25A; [8]) was 0.61 µM and the “Cellular huCD4 FC (fold change of mean IC50 relative to WT)” value (FL huCD4 T23A; [6]) was “+1.6”. The IC50 (FL huCD4 T23A; [8]) was 0.87 µM, the “sensitivity … compared to WT” value ([3]; 15 μM CADA) was “significantly reduced sensitivity to CADA” and the “effect of CADA on co-translational translocation” value ([3]; increasing doses of CADA) was “still responded to CADA, although to a lesser extent as compared to WT huCD4”. For the same compound, the “Cellular huCD4 FC (fold change of mean IC50 relative to WT)” value (FL huCD4 V28A; [6]) was 1.00, the IC50 (FL huCD4 V28A; [8]) was 0.54 µM and the “Secreted YFP FC (fold change of mean IC50 relative to WT)” value (huCD4_1–32-YFP G4A; [6]) was −1.4. The IC50 (huCD4_1–32-YFP G4A; [7]) was 0.91 µM, the IC50 (FL huCD4 R8A) was 4.2 µM and the “Cellular huCD4 FC (fold change of mean IC50 relative to WT)” value (FL huCD4 G4A; [6]) was −1.5. For the same compound, the IC50 (FL huCD4 G4A; [8]) was 0.35 µM, the “sensitivity … compared to WT” value [4] was “higher sensitivity towards CADA” and the “inhibitory effect of CADA on protein translocation compared to WT” value ([5]; 15 μM CADA) was “significantly reduced”. For the same compound, the “impact of CADA on co-translational translocation” value ([5]; increasing doses of CADA) was “significantly reduced”, the “Cellular huCD4 FC (fold change of mean IC50 relative to WT)” value (FL huCD4 F7A; [6]) was −4.2 and the IC50 (FL huCD4 F7A; [8]) was 0.13 µM. The “sensitivity to CADA” value (FL huCD4 P20G) was “fully restored CADA sensitivity”.
